Screening results: PubChem BioAssay, The Scripps Research Institute Molecular Screening Center
Sampled rows, rich in hits. Any-hit rate of the full collection: about 2%.
M5 antag: human M5 muscarinic receptor antagonists, primary screen, CHO cells, Fluo-8 calcium fluorescence; Muscarinic acetylcholine receptor M5 (Homo sapiens), P08912; CHO-hM5 cells, ACh EC80; inhibition, % at 3 µM; hit rate 0.59% among 360,000; AID 624040, 2012;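 active = inhibition above a per-plate cutoff, the mean of that plate's test compounds plus 3 SD, cut at about 27% in these data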;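 note: 0% = acetylcholine EC80 with DMSO and 100% = DMSO without agonist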
CHRM5 PAM: human M5 muscarinic receptor positive allosteric modulators, primary screen, CHO-K1 cells, Fluo-8 calcium fluorescence; AID 624038, 2012; activation, % at 3 µM; CHO-K1 hM5, ACh EC20 PAM; 0% = ACh EC20, 100% = ACh EC100; hit rate 0.3% among 360,000;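 active = activation above the run cutoff, the mean activation of all test compounds plus 3 SD, cut at about 18% in these data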
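Assay system: CHO-K1 hM5 cells / Incubation: Fluo-8 loading 80 min at 37 °C plus 30 min room temperature / Technique: Fluo-8 calcium dye fluorescence, kinetic read / Repeats: single replicate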
CHRM1 antagonist: human M1 muscarinic receptor antagonists, primary screen, CHO-K1 cells, Fluo-8 calcium fluorescence, 1536-well; inhibition, % at 3 µM; hit rate 1.3% among 360,000; Muscarinic acetylcholine receptor M1 (Homo sapiens), P11229; CHO-K1 hM1, ACh EC80 antagonist;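 active = percent inhibition above its own plate's cutoff, namely the mean of that plate's compound wells plus 3 SD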;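 note: peak over basal fluorescence ratio during 140 s after agonist addition; 0% = ACh EC80 plus DMSO and 100% = DMSO alone without agonist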
Target sequence (P11229 whole entry, looked up): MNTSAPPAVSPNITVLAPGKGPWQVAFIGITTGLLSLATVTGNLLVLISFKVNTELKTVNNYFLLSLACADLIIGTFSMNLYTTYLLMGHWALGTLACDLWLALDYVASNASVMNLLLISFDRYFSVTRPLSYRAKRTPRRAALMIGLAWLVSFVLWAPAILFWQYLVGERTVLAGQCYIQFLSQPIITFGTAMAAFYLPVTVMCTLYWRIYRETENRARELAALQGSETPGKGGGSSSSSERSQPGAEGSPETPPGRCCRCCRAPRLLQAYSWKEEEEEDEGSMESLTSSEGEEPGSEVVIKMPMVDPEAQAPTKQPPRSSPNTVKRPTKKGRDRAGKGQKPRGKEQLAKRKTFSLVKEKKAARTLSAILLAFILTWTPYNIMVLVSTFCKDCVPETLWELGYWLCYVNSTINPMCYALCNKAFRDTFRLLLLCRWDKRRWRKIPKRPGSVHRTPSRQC
CHRM1 PAM: human M1 muscarinic receptor positive allosteric modulators, primary screen, CHO-K1 cells, Fluo-8 calcium fluorescence, 1536-well | CHO-K1 hM1, ACh EC20; 0% = ACh EC20, 100% = maximal ACh | AID 588819, 2011 | Muscarinic acetylcholine receptor M1 (Homo sapiens), P11229 | hit rate 0.088% among 360,000 | activation, % at 3 µM; in the data active = activation above about 19%, passing the limit was not always enough
CHRM1 agonist: human M1 muscarinic receptor agonists, primary screen, Fluo-8 calcium fluorescence, CHO-K1 cells, HTS; CHO-K1 hM1, agonist mode; 0% DMSO, 100% acetylcholine EC100; activation, % at 3 µM; Muscarinic acetylcholine receptor M1 (Homo sapiens), P11229; hit rate 0.33% among 360,000;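 active = activation above the run's mean compound activation plus 3 SD, cut at about 16% in these data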;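 note: peak over basal fluorescence ratio within a 140 s kinetic read after compound addition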
CHRM5 agonist: human M5 muscarinic receptor agonists, primary screen, CHO-K1 cells, Fluo-8 calcium fluorescence; Muscarinic acetylcholine receptor M5 (Homo sapiens), P08912; CHO-K1 hM5 cells; 0% DMSO wells, 100% maximal acetylcholine response; activation, % at 3 µM; hit rate 0.19% among 360,000; AID 624037, 2012;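 active = activation above the run's mean over test compounds plus 3 SD, cut at about 23% in these data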;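 note: signal is peak over basal fluorescence ratio across the kinetic read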
Active calls of the source: *; · = not tested or not shown.

SMILES | M5 antag | CHRM5 PAM | CHRM1 antagonist | CHRM1 PAM | CHRM1 agonist | CHRM5 agonist
CNC(=O)c1[nH]cnc1C(=O)NCC(=O)OCc1ccccc1 | 9 | -17 | 7 | -6 | 0 | 8
CC(C)Nc1ccc(Nc2ccnc3cc4ccccc4cc23)cc1 | -6 | 4 | -9 | -4 | -7 | -17
CC(C)[C@@H]1Cc2[nH]c(=S)[nH]c(=O)c2[C@H](CCc2ccccc2)O1 | -1 | -4 | · | · | · | 3
CN(C)CCNC(=O)c1sc2nc(-c3ccccc3)cc(C(F)(F)F)c2c1N | 9 | -4 | -11 | 4 | 0 | 5
C=CCNC(=O)C1CC1(c1cccc(C)c1)c1cccc(C)c1 (centres undefined) | 2 | -4 | 0 | 13 | 1 | 1
CC(=O)Nc1ccc(NC(=O)C(C)OC(=O)CNC(=O)c2cccs2)cc1 (centres undefined) | 97* | -32 | -4 | 5 | -3 | -8
CCCn1c(SCC(=O)Nc2cccc(F)c2)nc(O)cc1=O | 34* | -5 | 0 | -1 | -2 | 5
OC[C@@H]1CN(Cc2ccc(-c3ccccc3)cc2)C[C@H](n2cnc3c(NC4CCC4)ncnc32)O1 | 29* | -14 | 34* | -16 | 1 | 5
O=C1CSC(c2ccccn2)N1c1ccccc1F (centres undefined) | 30* | -6 | 0 | 2 | -4 | -1
O=[N+]([O-])c1cc(Cl)cc(/C=N/n2cnnc2)c1O | 4 | 25* | 6 | 0 | 2 | 15
C=CCC(O)(CCN1CCCCC1)c1ccccc1 (centres undefined) | 46* | -15 | 98* | -22 | -5 | -10
O=C(O)CC(C(=O)O)C(=Cc1ccccc1)c1ccccc1 (centres undefined) | 9 | 1 | -2 | -1 | 0 | 7
CCOC(=O)N1CCC(NC(=O)c2ccc(Cl)cc2)CC1 | -3 | 3 | -4 | 5 | -1 | -3
COCCNC(=O)C(c1ccc(F)cc1)N(C(=O)CCC(=O)Nc1ccccn1)c1ccc(C)cc1 (centres undefined) | 29* | 13 | -2 | 7 | -5 | 1
COc1ccc(C(CNC(=O)Cc2ccccc2F)N2CCCCC2)cc1 (centres undefined) | 10 | 2 | -1 | -7 | -8 | -15
Cc1cc(C(=O)N/N=C/c2ccc(-c3ccc([N+](=O)[O-])cc3C)o2)n[nH]1 | 10 | -5 | -12 | 12 | -3 | -3
COC(=O)c1ccc(COC(=O)c2ccc(CS(=O)(=O)c3ccc(C)cc3)cc2)cc1 | 11 | -3 | 22* | -10 | -3 | -2
Cc1cccc(NC(=O)/C(C#N)=C\c2cn(CC(=O)O)c3ccccc23)c1 | 28* | -12 | 2 | -5 | -3 | -4
O=c1c2cnn(-c3ccccc3)c2ncn1Cc1cccnc1 | -1 | 0 | -2 | 7 | 1 | 4
COc1cc(F)ccc1-c1csc(C(NC(C)=O)c2ccc(F)c(F)c2)n1 (centres undefined) | 2 | -3 | -11 | 4 | -3 | -1
CC(C)OC(=O)c1cc(C(=O)c2cc(F)ccc2O)coc1=N | -6 | 13 | 4 | 4 | 4 | 13
O=C(NCCN1CCC(n2c(=O)[nH]c3ccccc32)CC1)c1ccc(C(F)(F)F)cc1C(F)(F)F | 19 | -19 | · | · | · | 4
CN(C)CC/C=C1/c2ccccc2Sc2ccc(Cl)cc21 | 99* | -18 | 99* | -25 | -4 | 1
CC(CCN1C(N(C)C)=NC[C@@H]1C)c1ccccc1 (some centres undefined) | 5 | -14 | 31* | -23 | -14 | -12
C[C@@H]1CN([C@H](C)CO)C(=O)CCCn2nncc2CO[C@H]1CN(C)S(=O)(=O)c1ccc(C#N)cc1 | -5 | 1 | 16 | -8 | -5 | 1
SMILES | M5 antag | CHRM5 PAM | CHRM1 antagonist | CHRM1 PAM | CHRM1 agonist | CHRM5 agonist
CCOC(=O)Nc1ccc2c(c1)N(C(=O)C(C)N1CCCC1)c1ccccc1CC2 (centres undefined) | 24 | -24 | 91* | -35 | -12 | -7
COc1ccccc1C(=O)NC1CC2CCCC(C1)N2Cc1ccccc1 (centres undefined) | 4 | -2 | 39* | -24 | -9 | -3
CC(=O)N(Cc1ccccc1)c1ccc(C(=O)O)cc1 | 3 | 25* | 5 | 0 | 0 | -2
CCC(=O)Nc1ccc2c(c1)nc(CCN1CCN(c3ccccc3)CC1)n2C | 15 | -3 | 43* | -21 | -9 | -5
CC(C)N1C(=O)c2ccccc2NC(=O)C1C(=O)NCc1ccccc1 (centres undefined) | 0 | 1 | · | · | · | 1
C[C@@H]1CN([C@H](C)CO)C(=O)CCCn2nncc2CO[C@H]1CN(C)Cc1cccc(C(=O)O)c1 | -11 | 4 | -7 | 0 | -3 | 2
COC(=O)c1cccc(NC(=S)NCc2ccc(Cl)cc2)c1 | 13 | -9 | 10 | -4 | 9 | 14
CCOC(=O)C1CCN(Cc2ccc(C(=O)OC)cc2)CC1 | 3 | -4 | 67* | -20 | 43* | -7
COc1cccc(-c2cnc(NCc3cc(Cl)ccc3O)n2C)c1 | 10 | -8 | 32* | -27 | -6 | -6
CSC1=NSC2=NC(=O)/C(=C\c3ccc(OC(=O)c4ccco4)cc3)C(=N)N12 | -1 | 5 | -4 | 4 | -3 | 0
Cc1n(Cc2ccccc2)c2cc([N+](=O)[O-])ccc2[n+]1Cc1ccccc1 | 9 | 2 | 10 | -10 | -10 | -2
CC1=C(C(=O)N(C)C)CC(CC(=O)NC(c2ccccc2)c2ccccc2)C(=O)N1CCCN1CCCC1=O (centres undefined) | 12 | -7 | -14 | 15 | 2 | 0
C[C@H]1CN=C(N(C)C)N1CCc1ccccc1 | 12 | -5 | -10 | 8 | -9 | -11
Cc1c(C(=O)N/N=C/c2ccc(N3CCOCC3)cc2)nc2ccccn12 | 6 | -3 | -7 | 7 | -1 | 1
Cc1ccccc1C(=O)NC1CC2CCCC(C1)N2Cc1ccc(Cl)cc1 (centres undefined) | 0 | -8 | 54* | -26 | -10 | -22
Cc1cccc2sc(=S)[nH]c12 | 2 | -2 | -11 | 11 | -2 | 5
OC(C#CCN1CCOCC1)(c1ccccc1)C1CC1 (centres undefined) | 0 | 2 | -11 | 9 | -3 | -4
CNS(=O)(=O)c1cc(NC(=O)CCNC(=O)c2ccco2)ccc1C | 27* | 1 | -14 | 11 | -4 | -3
COc1c(C)cc(C(=O)C2CCCN(Cc3ccc(Oc4ncccn4)cc3)C2)cc1C (centres undefined) | 6 | -9 | 35* | -19 | -1 | -13
